A selection: hits, their analogues and other compounds. The true share with any hit is near 2.6%.
ASAP1 GAP inh = blocks human ASAP1-stimulated Arf1 GTP hydrolysis | hit rate 0.19% among 360,000 | GDP FP detection | Q9ULH1 | inhibition, % at 16.5 µM; in the data active means inhibition above about 25%
IMP-1 inh-1 = blocks Pseudomonas aeruginosa IMP-1 metallo-beta-lactamase | purified IMP-1, nitrocefin hydrolysis, epi-absorbance fluorescence | inhibition, % at 5.6 µM | hit rate 0.45% among 290,000 | AID 1556;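 active means inhibition above the mean plus 3 SD of all compounds in the same screening run, cut at about 4.5% in these data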
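Material – recombinant IMP-1 enzyme, purified · Amount – IMP-1 0.2 nM before substrate addition · Medium – HEPES buffer pH 7.1 with ZnSO4 and Brij 35 · Timing – 25 °C, 15 min preincubation, 25 min reaction · Measured by – plate fluorescence quenching by hydrolysis product, ex 480/em 530 nm · Read-out – percent enzyme inhibition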
ARFGAP1 inh = inhibits rat ARF GTPase activating protein 1. Q62848. Arfgap1-stimulated ARF1 GTP hydrolysis, GDP FP detection. inhibition, % at 16.5 µM. hit rate 0.26% among 360,000;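 active means inhibition above a per-plate limit, mean inhibition of low control wells plus 3 SD, cut at about 25% in these data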
Target sequence (Q62848 1-136 limits assumed): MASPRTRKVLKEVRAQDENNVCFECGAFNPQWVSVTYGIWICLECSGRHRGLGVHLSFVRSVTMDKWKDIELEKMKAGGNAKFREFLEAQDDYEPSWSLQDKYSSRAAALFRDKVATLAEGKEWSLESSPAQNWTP
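system = rat Arfgap1 catalytic domain, aa 1-136 | technique = FP, GDP Alexa 633 tracer displaced from anti-GDP antibody, 620/688 nm | compound = one concentration, 16.5 µM, DMSO 1.26% | medium = HEPES-based buffer, pH 7.5 | timing = compound-enzyme preincubation 20 min, reaction 120 min, detection 60 min, 25 °C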
PHOSPHO1 block = blocks human PHOSPHO1 phosphatase activity; recombinant PHOSPHO1, absorbance phosphatase assay; inhibition, % at 13.3 µM; Q8TCT1; hit rate 1.1% among 290,000; AID 1565; in the data active means inhibition above about 60%
Target sequence (Q8TCT1 whole entry, looked up): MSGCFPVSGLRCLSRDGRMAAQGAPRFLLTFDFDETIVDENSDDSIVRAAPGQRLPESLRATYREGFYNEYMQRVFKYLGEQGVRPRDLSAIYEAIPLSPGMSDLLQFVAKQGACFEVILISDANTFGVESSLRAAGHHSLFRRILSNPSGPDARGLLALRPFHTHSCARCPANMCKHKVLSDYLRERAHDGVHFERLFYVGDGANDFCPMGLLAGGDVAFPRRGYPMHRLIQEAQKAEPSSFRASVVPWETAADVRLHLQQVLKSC
Calb FLC = affects C. albicans growth with fluconazole; growth inhibition, % (test concentration not listed); C. albicans CaCi-2 + fluconazole, Alamar Blue growth, 48 h; AID 1979; hit rate 0.57% among 300,000;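 active means growth inhibition above about 58% in most replicates, limit read from the data, passing the limit was not always enough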;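 further: all wells also contain fluconazole at 8 µg/ml as a sub-toxic cotreatment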
VIM-2 inh = inhibitors of Pseudomonas aeruginosa VIM-2 metallo-beta-lactamase; purified VIM-2, nitrocefin hydrolysis, epi-absorbance fluorescence; inhibition, % at 5.6 µM; hit rate 0.89% among 290,000; AID 1527;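 active means inhibition above the mean of all tested compounds plus 3 SD, cutoff set per screening run, cut at about 7.5% in these data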;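 further: red hydrolysis product quenches plate fluorescence so inhibitors raise well fluorescence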
IMP-1 inh-2 = blocks IMP-1 metallo-beta-lactamase in VIM-2 selectivity screen. inhibition, % at 5.6 µM. shares compounds with VIM-2 inh. 1,300 tested, under 10 active. purified IMP-1, nitrocefin hydrolysis, epi-absorbance fluorescence; call rule not given here
VIM-2 FRET ctr = counter-screen for VIM-2 inhibitors: epi-absorbance artifacts via FRET; shares compounds with VIM-2 inh; purified VIM-2, CCF2 FRET substrate hydrolysis; inhibition, % at 5.6 µM; hit rate 23% among 1,300; AID 1857;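 active means inhibition above the mean of all tested compounds plus 3 SD, cut at about 19% in these data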
TEM-1 counter = selectivity counter-screen for VIM-2 inhibitors: E. coli TEM-1 inhibitors | shares compounds with VIM-2 inh | inhibition, % at 5.6 µM | hit rate 3% among 1,300 | Purified TEM-1, nitrocefin hydrolysis, epi-absorbance fluorescence;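 active means inhibition above that campaign's mean inhibition plus 3 SD, cut at about 0.46% in these data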
Target sequence (P62593 whole entry, looked up): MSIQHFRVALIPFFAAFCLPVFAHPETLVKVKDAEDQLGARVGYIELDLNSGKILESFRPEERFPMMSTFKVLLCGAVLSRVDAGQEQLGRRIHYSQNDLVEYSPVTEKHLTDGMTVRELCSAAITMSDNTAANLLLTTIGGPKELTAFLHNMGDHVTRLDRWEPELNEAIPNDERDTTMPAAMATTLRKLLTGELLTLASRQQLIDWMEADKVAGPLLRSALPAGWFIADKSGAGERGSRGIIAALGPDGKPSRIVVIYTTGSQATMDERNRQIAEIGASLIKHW
VIM-2 confirm 2 = confirmation of P. aeruginosa VIM-2 metallo-beta-lactamase inhibitors; shares compounds with VIM-2 inh; purified VIM-2, nitrocefin hydrolysis, epi-absorbance; inhibition, % at 5.6 µM; hit rate 96% among 1,300;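 active means inhibition of the VIM-2 beta-lactamase enzyme above about 11% from the earlier first-round screen, limit read from the data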
Hits are given with their value.

`CCN1CCN(c2ccc(N=Cc3ccccc3O)cc2)CC1` gave ASAP1 GAP inh inactive, IMP-1 inh-1 inactive, ARFGAP1 inh inactive, PHOSPHO1 block inactive, Calb FLC inactive, VIM-2 inh 40, IMP-1 inh-2 inactive, VIM-2 FRET ctr inactive, TEM-1 counter inactive and VIM-2 confirm 2 28.
`CN1CCN(Cc2cc(COCc3ccccc3)c3cccnc3c2O)CC1` gave ASAP1 GAP inh inactive, IMP-1 inh-1 inactive, ARFGAP1 inh inactive, PHOSPHO1 block inactive, Calb FLC 109.5, VIM-2 inh 12.4, IMP-1 inh-2 inactive, VIM-2 FRET ctr 32.7, TEM-1 counter inactive and VIM-2 confirm 2 33.0.
Screening Cc1ccccc1C(=O)c1cccn1CC(=O)O returned ASAP1 GAP inh inactive, IMP-1 inh-1 inactive, ARFGAP1 inh inactive, PHOSPHO1 block inactive, Calb FLC inconclusive, VIM-2 inh 38.2, IMP-1 inh-2 inactive, VIM-2 FRET ctr 56.9, TEM-1 counter 1.3 and VIM-2 confirm 2 42.6.
For S=c1[nH]nc(CCc2ccccc2)n1Cc1ccccc1 the results were ASAP1 GAP inh inactive, IMP-1 inh-1 inactive, ARFGAP1 inh inactive, PHOSPHO1 block inactive, Calb FLC inactive and VIM-2 inh inactive.
For COCCNC(=O)c1cc2c(=O)n(C)c3ccccc3c2n1C the results were ASAP1 GAP inh inactive, IMP-1 inh-1 inactive, ARFGAP1 inh inactive, PHOSPHO1 block inactive, Calb FLC inactive, VIM-2 inh 14, IMP-1 inh-2 inactive, VIM-2 FRET ctr inactive, TEM-1 counter inactive and VIM-2 confirm 2 22.
For c1ccc(CNc2c3ccccc3nc3ccccc23)cc1 the results were ASAP1 GAP inh inactive, IMP-1 inh-1 inactive, ARFGAP1 inh inactive, PHOSPHO1 block inactive, Calb FLC inactive, VIM-2 inh 22, IMP-1 inh-2 inactive, VIM-2 FRET ctr inactive, TEM-1 counter inactive and VIM-2 confirm 2 32.
`CCOc1cc(C2C(C#N)=C(N)Oc3n[nH]c(CC)c32)ccc1OCCN1CCOCC1` (configuration not stated) gave ASAP1 GAP inh inactive, IMP-1 inh-1 inactive, ARFGAP1 inh inactive, PHOSPHO1 block inactive, Calb FLC inactive, VIM-2 inh 13, IMP-1 inh-2 inactive, VIM-2 FRET ctr inactive, TEM-1 counter inactive and VIM-2 confirm 2 8.3.
CCC(CC)C(=O)Nc1cccc(-c2ccc3nncn3n2)c1 was read as ASAP1 GAP inh inactive, IMP-1 inh-1 inactive, ARFGAP1 inh inactive, PHOSPHO1 block inactive, Calb FLC inactive and VIM-2 inh inactive.
CC(=C/c1ccccc1)/C=N/n1c(-c2ccco2)n[nH]c1=S was read as ASAP1 GAP inh inactive, IMP-1 inh-1 inactive, ARFGAP1 inh inactive, PHOSPHO1 block inactive, Calb FLC inactive, VIM-2 inh 16.6, IMP-1 inh-2 inactive, VIM-2 FRET ctr 38.0, TEM-1 counter inactive and VIM-2 confirm 2 22.6.
Screening O=C(O)C/C(=C\c1cc(Cl)c2c(c1)OCO2)c1nc2ccccc2s1 returned ASAP1 GAP inh inactive, IMP-1 inh-1 inactive, ARFGAP1 inh inactive, PHOSPHO1 block inactive, Calb FLC inactive, VIM-2 inh 14, IMP-1 inh-2 inactive, VIM-2 FRET ctr 40, TEM-1 counter inactive and VIM-2 confirm 2 23.
For CCCCN(CC)CCNC(=O)c1cc2c(=O)n(C)c3ccccc3c2n1C the results were ASAP1 GAP inh inactive, IMP-1 inh-1 inactive, ARFGAP1 inh inactive, PHOSPHO1 block inactive, Calb FLC inactive, VIM-2 inh 21, IMP-1 inh-2 inactive, VIM-2 FRET ctr inactive, TEM-1 counter inactive and VIM-2 confirm 2 30.
For CCC(=O)Nc1nnc(-c2ccccn2)o1 the results were ASAP1 GAP inh inactive, IMP-1 inh-1 inactive, ARFGAP1 inh inactive, PHOSPHO1 block inactive, Calb FLC inactive and VIM-2 inh inactive.
Screening COc1ccccc1Cc1c(-c2cccc(Br)c2)nc2ccc(C)cn12 returned ASAP1 GAP inh inactive and ARFGAP1 inh inactive.
Screening COc1ccccc1-n1c(-c2ccco2)n[nH]c1=S returned ASAP1 GAP inh inactive, IMP-1 inh-1 inactive, ARFGAP1 inh inactive, PHOSPHO1 block inactive, Calb FLC inactive, VIM-2 inh 22.1, IMP-1 inh-2 inactive, VIM-2 FRET ctr 43.8, TEM-1 counter inactive and VIM-2 confirm 2 28.2.
Screening Cc1cccc(-n2nnnc2SCC(=O)NCC2CCCO2)c1 (configuration not stated) returned ASAP1 GAP inh inactive, IMP-1 inh-1 inactive, ARFGAP1 inh inactive, PHOSPHO1 block inactive, Calb FLC inactive and VIM-2 inh inactive.
For O=C(OCc1csc(-c2ccccc2)n1)C1=NN(c2ccccc2)C(=O)CC1 the results were ASAP1 GAP inh inactive and ARFGAP1 inh inactive.
N#Cc1c(C(F)(F)F)cc(-c2ccco2)nc1SCc1ccccn1 was read as ASAP1 GAP inh inactive, IMP-1 inh-1 inactive, ARFGAP1 inh inactive, PHOSPHO1 block inactive, Calb FLC inactive and VIM-2 inh inactive.
`COC(=O)[C@]12C[C@H](CC(=O)NCC34CC5CC(CC(C5)C3)C4)C(=O)N(CCC3=CCCCC3)C1=C[C@H](C(C)(C)C)O[C@@H]2C` gave ASAP1 GAP inh inactive and ARFGAP1 inh inactive.
`COc1ccc2[nH]c(C(=O)O)c(CCN3C(=O)c4cccc([N+](=O)[O-])c4C3=O)c2c1` gave ASAP1 GAP inh inactive, IMP-1 inh-1 inactive, ARFGAP1 inh inactive, PHOSPHO1 block inactive, Calb FLC inactive, VIM-2 inh 14.3, IMP-1 inh-2 inactive, VIM-2 FRET ctr 79.5, TEM-1 counter inactive and VIM-2 confirm 2 65.0.
`CN(C)CCNC(=O)c1cc2c(=O)n(C)c3ccccc3c2n1C` gave ASAP1 GAP inh inactive, IMP-1 inh-1 inactive, ARFGAP1 inh inactive, PHOSPHO1 block inactive, Calb FLC inactive, VIM-2 inh 17, IMP-1 inh-2 inactive, VIM-2 FRET ctr inactive, TEM-1 counter inactive and VIM-2 confirm 2 28.
Screening Cc1ccccc1C1=CC(=O)CC(C)(C)C1=O returned ASAP1 GAP inh inactive and ARFGAP1 inh inactive.
`Cc1cc(OCCCn2ccnc2)ccc1[N+](=O)[O-]` gave ASAP1 GAP inh inactive, IMP-1 inh-1 inactive, ARFGAP1 inh inactive, PHOSPHO1 block inactive, Calb FLC inactive, VIM-2 inh 28, IMP-1 inh-2 inactive, VIM-2 FRET ctr inactive, TEM-1 counter inactive and VIM-2 confirm 2 39.
For C(=N\Nc1ccc2ccccc2n1)/c1ccc2c(c1)OCCO2 the results were ASAP1 GAP inh inactive, IMP-1 inh-1 inactive, ARFGAP1 inh inactive, PHOSPHO1 block inactive, Calb FLC inactive and VIM-2 inh inactive.

Screens deposited in PubChem by several laboratories.
